The source made the active and inactive calls. The rule behind the calls is not given here.
Assays:
[1] = biological target: CYP2D6 (Homo sapiens, UniProt P10635); assay: Inhibition of CYP2D6 (unknown origin) assessed as percentage remaining activity at 10 uM; format: ADME; settings: read-out: INH
Procedure, shortened: (§1)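 CYP isoforms 1A2, 2C9, 2C19, 2D6, 3A4: % remaining enzyme activity in presence of 10 uM compound.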

[2] = biological target: T1, Peroxisome proliferator-activated receptor gamma (Homo sapiens, UniProt P37231); assay: Agonist activity at PPARgamma (unknown origin) assessed as receptor transactivation after 24 hrs by TK-PPRE-Luc expressing cells based luciferase reporter gene assay
T1 sequence (P37231 whole entry): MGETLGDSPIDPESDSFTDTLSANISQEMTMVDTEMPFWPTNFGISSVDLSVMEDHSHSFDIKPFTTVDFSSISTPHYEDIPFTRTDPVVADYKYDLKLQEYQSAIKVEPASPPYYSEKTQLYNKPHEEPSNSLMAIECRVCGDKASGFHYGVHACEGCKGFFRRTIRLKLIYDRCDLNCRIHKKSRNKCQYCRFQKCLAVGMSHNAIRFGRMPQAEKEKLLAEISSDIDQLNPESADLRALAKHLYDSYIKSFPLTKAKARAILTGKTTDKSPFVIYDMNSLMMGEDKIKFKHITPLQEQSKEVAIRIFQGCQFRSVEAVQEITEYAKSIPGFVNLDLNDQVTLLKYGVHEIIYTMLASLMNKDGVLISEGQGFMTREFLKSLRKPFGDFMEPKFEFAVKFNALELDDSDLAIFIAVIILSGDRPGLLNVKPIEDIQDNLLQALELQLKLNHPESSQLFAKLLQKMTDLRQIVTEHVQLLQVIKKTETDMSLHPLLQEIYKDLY
Procedure, shortened: (§2)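 Luciferase reporter gene assay in cells transfected with PPRE and luciferase genes; luciferase induction measured over a range of concentrations to derive EC50 and Amax; Amax expressed as a percentage relative to pioglitazone.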

[3] = biological target: CYP2C19 (Homo sapiens, UniProt P33261); assay: Inhibition of CYP2C19 (unknown origin) assessed as percentage remaining activity at 10 uM; format: ADME; settings: read-out: INH; procedure, shortened: as §1
[4] = Tmax in mouse at 10 mg/kg, po; format: ADME, organism-based; settings: in vivo
[5] = Half life in mouse at 10 mg/kg, po; format: ADME, organism-based; settings: in vivo
[6] = biological target: T2, CYP1A2 (Homo sapiens, UniProt P05177); assay: Inhibition of CYP1A2 (unknown origin) assessed as enzyme remaining activity at 10 uM; format: ADME; settings: read-out: INH; procedure, shortened: as §1
T2 sequence (P05177 whole entry): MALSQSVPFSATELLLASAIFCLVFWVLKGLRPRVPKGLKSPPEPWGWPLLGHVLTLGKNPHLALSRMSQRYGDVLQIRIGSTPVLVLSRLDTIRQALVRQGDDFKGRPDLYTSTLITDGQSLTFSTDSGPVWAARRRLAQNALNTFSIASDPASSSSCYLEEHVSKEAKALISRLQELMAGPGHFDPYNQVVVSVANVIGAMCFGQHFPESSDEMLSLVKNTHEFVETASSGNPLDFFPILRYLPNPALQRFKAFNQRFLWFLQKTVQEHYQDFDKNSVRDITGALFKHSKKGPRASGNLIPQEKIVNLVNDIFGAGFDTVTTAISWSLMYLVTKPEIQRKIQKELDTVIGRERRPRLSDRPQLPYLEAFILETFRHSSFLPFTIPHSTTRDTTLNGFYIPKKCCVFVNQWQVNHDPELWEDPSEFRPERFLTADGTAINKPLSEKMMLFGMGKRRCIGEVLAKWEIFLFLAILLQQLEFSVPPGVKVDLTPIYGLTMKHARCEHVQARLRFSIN

[7] = Stability in rat liver microsomes assessed as parent compound remaining at 30 mins; format: ADME, Microsome; settings: read-out: Stability
Procedure, shortened: (§3)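 Compound incubated with liver microsomes (mouse, rat, dog, human) for 30 min; stability expressed as % of parent concentration remaining.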

[8] = Stability in dog liver microsomes assessed as parent compound remaining at 30 mins; format: ADME, Canis lupus familiaris, Microsome; settings: read-out: Stability; procedure, shortened: as §3
[9] = Cmax in mouse at 10 mg/kg, po; format: ADME, organism-based; set-up: dose 10 mg/kg, route oral; settings: in vivo
[10] = Stability in human liver microsomes assessed as parent compound remaining at 30 mins; format: ADME, Microsome; settings: read-out: Stability; procedure, shortened: as §3
[11] = biological target: hERG (KCNH2) (Homo sapiens, UniProt Q12809); assay: Inhibition of human ERG at 10 uM
Procedure, shortened: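 hERG: % inhibition measured at 10 µM.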

[12] = biological target: CYP2C9 (Homo sapiens, UniProt P11712); assay: Inhibition of CYP2C9 (unknown origin) assessed as enzyme remaining activity at 10 uM; format: ADME; settings: read-out: INH; procedure, shortened: as §1
[13] = Stability in mouse liver microsomes assessed as parent compound remaining at 30 mins; format: ADME, Microsome; settings: read-out: Stability; procedure, shortened: as §3
[14] = AUClast in mouse at 10 mg/kg, po; format: ADME, organism-based; set-up: dose 10 mg/kg, route oral, time 0 - last; settings: in vivo
[15] = biological target: CYP3A4 (Homo sapiens, UniProt P08684); assay: Inhibition of CYP3A4 (unknown origin) assessed as percentage remaining activity at 10 uM; format: ADME; settings: read-out: INH; procedure, shortened: as §1
[16] = biological target: T3, Peroxisome proliferator-activated receptor gamma (Homo sapiens) (UniProt P37231); assay: Agonist activity at PPARgamma (unknown origin) assessed as receptor transactivation after 24 hrs by TK-PPRE-Luc expressing cells based luciferase reporter gene assay relative to pioglitazone; procedure, shortened: as §2
T3 sequence (whole entry): T1 sequence (P37231 whole entry)

[17] = test system: Mus musculus; assay: Antidiabetic activity in db/db mouse assessed as reduction in body weight gain at 30 mg/kg, po administered daily once for 2 weeks; format: functional, organism-based
[18] = Toxicity in db/db mouse assessed as reduction in food intake at 30 mg/kg, po administered daily once and measured on day 7; format: organism-based; settings: in vivo
[19] = test system: Mus musculus; assay: Antidiabetic activity in db/db mouse assessed as reduction in blood glucose level at 30 mg/kg, po administered daily once for 2 weeks and measured on day 14 by OGTT method; format: functional, organism-based
[20] = test system: Mus musculus; assay: Antidiabetic activity in db/db mouse assessed as reduction in random blood glucose level at 30 mg/kg, po administered daily once for 2 weeks; format: functional, organism-based
[21] = test system: Mus musculus; assay: Antidiabetic activity in db/db mouse assessed as reduction in body weight gain at 75 mg/kg, po administered via gavage twice daily for 2 weeks and measured on day 14; format: functional, organism-based
[22] = Cmax in rat at 10 mg/kg, po; format: ADME, organism-based; set-up: dose 10 mg/kg, route oral; settings: in vivo
[23] = biological target: T4, Peroxisome proliferator-activated receptor gamma (Mus musculus) (UniProt P37238); assay: Agonist activity at PPARgamma in mouse 3T3-L1 cells assessed as increase in CD36 RNA expression at 10 uM by qRT-PCR analysis; format: cell-based
T4 sequence (whole entry): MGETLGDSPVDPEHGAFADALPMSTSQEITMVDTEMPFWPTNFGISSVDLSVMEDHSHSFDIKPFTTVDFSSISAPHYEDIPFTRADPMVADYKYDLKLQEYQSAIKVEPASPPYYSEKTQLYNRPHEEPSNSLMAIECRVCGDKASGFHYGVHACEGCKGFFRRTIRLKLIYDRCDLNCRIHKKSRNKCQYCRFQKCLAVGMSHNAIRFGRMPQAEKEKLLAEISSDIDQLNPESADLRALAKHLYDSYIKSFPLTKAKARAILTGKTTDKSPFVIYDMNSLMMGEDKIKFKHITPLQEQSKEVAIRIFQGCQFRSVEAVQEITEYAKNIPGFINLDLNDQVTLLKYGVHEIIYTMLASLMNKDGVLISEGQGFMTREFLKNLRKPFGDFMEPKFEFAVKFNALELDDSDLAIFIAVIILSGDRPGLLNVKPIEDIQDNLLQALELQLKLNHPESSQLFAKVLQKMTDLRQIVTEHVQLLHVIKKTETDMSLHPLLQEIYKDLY

[24] = test system: Mus musculus; assay: Antidiabetic activity in db/db mouse assessed as reduction in random blood glucose level at 75 mg/kg, po administered via gavage twice daily for 2 weeks and measured once a week; format: functional, organism-based
[25] = biological target: T4, Peroxisome proliferator-activated receptor gamma (Mus musculus); assay: Agonist activity at PPARgamma in mouse 3T3-L1 cells accessed as increase in insulin stimulated 2-deoxy-D-glucose uptake at 10 uM pre-incubated for 20 mins followed by 2-deoxy-D-glucose addition and measured after 20 to 40 mins by glucose uptake assay; format: cell-based
[26] = biological target: T4, Peroxisome proliferator-activated receptor gamma (Mus musculus); assay: Agonist activity at PPARgamma in mouse 3T3-L1 cells assessed as increase in AP2 RNA expression at 10 uM by qRT-PCR analysis; format: cell-based
[27] = Toxicity in db/db mouse assessed as reduction in food intake at 75 mg/kg, po administered via gavage twice daily and measured on day 7; format: organism-based; settings: in vivo
[28] = Tmax in rat at 10 mg/kg, po; format: ADME, organism-based; settings: in vivo
[29] = AUClast in rat at 10 mg/kg, po; format: ADME, organism-based; set-up: dose 10 mg/kg, time 0 - last, route oral; settings: in vivo
[30] = Half life in rat at 10 mg/kg, po; format: ADME, organism-based; settings: in vivo
[31] = biological target: T4, Peroxisome proliferator-activated receptor gamma (Mus musculus); assay: Agonist activity at GAL4-tagged mouse PPARgamma LBD expressed in monkey CV1 cells assessed as receptor transactivation incubated for 24 hrs by luciferase reporter gene assay relative to telmisartan; format: cell-based
[32] = test system: Mus musculus; assay: Antidiabetic activity in db/db mouse assessed as reduction in blood glucose level at 75 mg/kg, po administered twice daily for 2 weeks and measured on day 14 by OGTT method; format: functional, organism-based
[33] = test system: 3T3-L1; assay: Induction of preadipocyte differentiation in mouse 3T3L1 cells grown in insulin medium assessed as conversion to matured adipocytes measured after 6 days by oil red O staining based phase contrast microscopy; format: functional, cell-based

Chain of CYP2C19 (P33261 whole entry): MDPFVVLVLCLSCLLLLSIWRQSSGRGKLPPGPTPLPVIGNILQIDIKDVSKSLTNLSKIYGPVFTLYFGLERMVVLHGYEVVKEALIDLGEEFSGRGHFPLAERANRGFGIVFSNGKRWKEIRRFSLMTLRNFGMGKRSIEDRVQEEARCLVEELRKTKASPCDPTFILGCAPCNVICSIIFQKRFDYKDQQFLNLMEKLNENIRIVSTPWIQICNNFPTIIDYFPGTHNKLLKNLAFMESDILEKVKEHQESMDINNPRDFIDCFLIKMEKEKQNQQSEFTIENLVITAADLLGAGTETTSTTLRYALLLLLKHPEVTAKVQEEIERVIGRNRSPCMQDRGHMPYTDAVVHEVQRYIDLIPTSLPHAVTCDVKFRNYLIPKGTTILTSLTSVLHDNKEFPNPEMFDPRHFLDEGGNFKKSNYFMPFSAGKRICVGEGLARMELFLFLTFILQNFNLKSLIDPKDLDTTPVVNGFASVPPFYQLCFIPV
Chain of CYP2C9 (P11712 whole entry): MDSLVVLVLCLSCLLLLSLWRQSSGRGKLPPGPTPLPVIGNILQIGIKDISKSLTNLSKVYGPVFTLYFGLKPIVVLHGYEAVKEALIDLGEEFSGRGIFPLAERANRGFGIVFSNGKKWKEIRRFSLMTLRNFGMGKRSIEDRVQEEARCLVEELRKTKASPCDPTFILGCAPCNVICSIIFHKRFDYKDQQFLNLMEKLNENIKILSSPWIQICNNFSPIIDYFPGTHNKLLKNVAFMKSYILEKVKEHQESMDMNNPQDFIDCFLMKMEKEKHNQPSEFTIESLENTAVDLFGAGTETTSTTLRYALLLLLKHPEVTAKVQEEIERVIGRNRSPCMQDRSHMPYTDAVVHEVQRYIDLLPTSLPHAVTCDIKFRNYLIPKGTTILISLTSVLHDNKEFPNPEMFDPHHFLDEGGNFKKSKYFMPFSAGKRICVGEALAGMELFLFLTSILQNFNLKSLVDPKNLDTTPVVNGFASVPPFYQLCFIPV
Chain of CYP3A4 (P08684 whole entry): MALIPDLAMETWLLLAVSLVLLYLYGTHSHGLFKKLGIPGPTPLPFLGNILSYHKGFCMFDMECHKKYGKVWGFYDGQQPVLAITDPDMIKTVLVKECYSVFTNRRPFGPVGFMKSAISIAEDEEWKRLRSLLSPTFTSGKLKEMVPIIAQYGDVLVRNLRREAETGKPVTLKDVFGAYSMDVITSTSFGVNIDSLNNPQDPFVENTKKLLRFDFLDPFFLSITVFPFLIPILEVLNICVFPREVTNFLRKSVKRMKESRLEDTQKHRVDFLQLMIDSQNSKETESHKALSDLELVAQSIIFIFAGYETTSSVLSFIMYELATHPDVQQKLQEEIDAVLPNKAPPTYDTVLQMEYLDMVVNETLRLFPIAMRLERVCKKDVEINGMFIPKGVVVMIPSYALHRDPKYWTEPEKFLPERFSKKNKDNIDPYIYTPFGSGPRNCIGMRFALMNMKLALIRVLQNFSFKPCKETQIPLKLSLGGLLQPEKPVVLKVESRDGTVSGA
Chain of hERG (KCNH2) (Q12809 whole entry): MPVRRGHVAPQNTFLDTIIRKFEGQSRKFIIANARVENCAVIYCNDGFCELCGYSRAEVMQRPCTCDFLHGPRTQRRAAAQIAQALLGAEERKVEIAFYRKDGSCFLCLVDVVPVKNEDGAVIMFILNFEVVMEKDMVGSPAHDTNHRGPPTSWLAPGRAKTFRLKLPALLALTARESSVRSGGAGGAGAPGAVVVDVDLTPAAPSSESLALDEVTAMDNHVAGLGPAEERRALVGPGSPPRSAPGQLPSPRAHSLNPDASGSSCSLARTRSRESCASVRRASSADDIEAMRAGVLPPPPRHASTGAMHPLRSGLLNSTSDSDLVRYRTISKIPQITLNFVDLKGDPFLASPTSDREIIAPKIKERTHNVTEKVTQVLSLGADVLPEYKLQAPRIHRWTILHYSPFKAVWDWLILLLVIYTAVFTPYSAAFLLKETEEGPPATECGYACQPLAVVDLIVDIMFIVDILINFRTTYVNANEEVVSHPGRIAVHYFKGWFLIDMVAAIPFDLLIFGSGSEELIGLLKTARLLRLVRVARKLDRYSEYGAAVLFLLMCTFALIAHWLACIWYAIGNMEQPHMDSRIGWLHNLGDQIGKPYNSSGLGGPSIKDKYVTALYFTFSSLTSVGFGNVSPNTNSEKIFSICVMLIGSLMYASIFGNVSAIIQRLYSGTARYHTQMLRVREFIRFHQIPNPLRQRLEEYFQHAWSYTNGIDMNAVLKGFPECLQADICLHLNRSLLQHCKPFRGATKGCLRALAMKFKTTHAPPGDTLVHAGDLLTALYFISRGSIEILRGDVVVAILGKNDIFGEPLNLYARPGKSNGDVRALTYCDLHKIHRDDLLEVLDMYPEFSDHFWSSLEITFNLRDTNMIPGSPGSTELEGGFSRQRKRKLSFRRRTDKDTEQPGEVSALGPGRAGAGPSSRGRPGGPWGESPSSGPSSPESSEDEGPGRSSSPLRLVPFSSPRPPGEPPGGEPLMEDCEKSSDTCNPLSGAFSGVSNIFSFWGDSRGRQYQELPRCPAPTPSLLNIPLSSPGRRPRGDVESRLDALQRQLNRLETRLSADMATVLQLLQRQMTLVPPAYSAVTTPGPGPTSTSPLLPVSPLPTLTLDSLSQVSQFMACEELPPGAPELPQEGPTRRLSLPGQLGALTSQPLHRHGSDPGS
Chain of CYP2D6 (P10635 whole entry, canonical isoform): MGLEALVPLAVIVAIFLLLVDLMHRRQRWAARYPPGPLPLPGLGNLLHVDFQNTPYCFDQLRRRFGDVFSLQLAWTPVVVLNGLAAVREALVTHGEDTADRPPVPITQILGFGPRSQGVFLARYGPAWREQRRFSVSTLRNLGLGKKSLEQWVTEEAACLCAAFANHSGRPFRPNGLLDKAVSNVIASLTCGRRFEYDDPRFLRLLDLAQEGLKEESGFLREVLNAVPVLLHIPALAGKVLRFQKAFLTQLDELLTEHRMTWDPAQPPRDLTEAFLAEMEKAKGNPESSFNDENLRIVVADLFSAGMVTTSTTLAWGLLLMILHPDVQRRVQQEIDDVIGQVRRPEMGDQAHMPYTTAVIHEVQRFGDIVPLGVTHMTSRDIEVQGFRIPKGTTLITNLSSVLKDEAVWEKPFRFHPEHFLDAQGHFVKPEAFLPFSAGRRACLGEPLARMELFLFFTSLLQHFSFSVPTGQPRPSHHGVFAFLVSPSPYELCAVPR

activity at 10 µM [1]	EC50 [2]	activity at 10 µM [3]	Tmax [4]	half-life [5]	activity at 10 µM [6]	remaining at 0.5 h [7]	remaining at 0.5 h [8]	Cmax [9]	remaining at 0.5 h [10]	activity at 10 µM [12]	remaining at 0.5 h [13]	AUC(0-t) [14]	activity at 10 µM [15]	%max [16]	SMILES	inhibition at 10 µM [11]	other results
89%	590 nM	78%	19.8 min	49.2 min	92%	13%	13%	547 ng/mL	12%	33%	24%	581 ng·h/mL	50%	123%	CCCCc1nc(C(C)C)c(Cc2nc(C(C)(C)C)no2)c(=O)n1Cc1ccc(-c2ccccc2-c2noc(=O)[nH]2)cc1	16%	–
–	–	–	–	–	–	–	–	–	–	–	–	–	–	–	CCc1ccc(CCOc2ccc(CC3SC(=O)NC3=O)cc2)nc1 (centres undefined) [PIOGLITAZONE]	–	Activity [17]: inactive; Activity [18]: Toxic; Activity [19]: Active; Activity [20]: Active
93%	280 nM	84%	19.8 min	70.8 min	88%	12%	11%	949 ng/mL	17%	57%	11%	584 ng·h/mL	64%	98%	CCCCc1nc(C)c(Cc2nc(C(C)(C)C)no2)c(=O)n1Cc1ccc(-c2ccccc2-c2noc(=O)[nH]2)cc1	8.3%	Activity [21]: inactive; Cmax [22]: 1320 ng/mL; Activity [23]: Active; Activity [24]: Active; Activity [25]: Active; Activity [26]: Active; Activity [27]: Toxic; Tmax [28]: 18 min; AUC(0-t) [29]: 889 ng·h/mL; half-life [30]: 107 min; %max [31]: 331%; Activity [32]: Active; Activity [33]: Dose-dependent effect
